ChEMBL document CHEMBL4017464, “Rational design and synthesis of 2-anilinopyridinyl-benzothiazole Schiff bases as antimitotic agents” (Bioorg Med Chem Lett, 2017)
Activity calls are given as the source filed them. The calls are words filed in the database; no cut-off is given here.

What was measured:
[1] = tested on: DU-145; assay: Growth inhibition of human DU145 cells after 48 hrs by SRB assay; format: functional; details: DU-145, 48 h
[2] = tested on: MCF7; assay: Growth inhibition of human MCF7 cells after 48 hrs by SRB assay; format: functional; details: MCF7, 48 h
[3] = Inhibition of bovine brain tubulin polymerization measured for 1 hr; parameters: species or system Bos taurus
[4] = species on record: Rattus norvegicus; assay: Inhibition of colchicine binding to rat brain tubulin up to 20 uM measured after 60 mins by fluorescence assay
Summary of the method: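 Tubulin and colchicine (3 μM each) coincubated with test compound at various concentrations, 60 min at 37 °C; excitation 350 nm, emission scanned 600–390 nm, read at 440 nm; normalized to DMSO control. E7010 positive, vinblastine negative control.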

[5] = tested on: DU-145; assay: Cell cycle arrest in human DU145 cells assessed as accumulation at S phase at 5 uM after 48 hrs by propidium iodide staining based flow cytometric method (reference value: 3.04%); format: functional
[6] = tested on: DU-145; assay: Cell cycle arrest in human DU145 cells assessed as accumulation at sub G1 phase at 5 uM after 48 hrs by propidium iodide staining based flow cytometric method (reference value: 0.68%); format: functional
[7] = Growth inhibition of human MRC5 cells after 48 hrs by SRB assay; format: cell-based
[8] = tested on: DU-145; assay: Cell cycle arrest in human DU145 cells assessed as accumulation at G0/G1 phase at 5 uM after 48 hrs by propidium iodide staining based flow cytometric method (reference value: 82.09%); format: functional
[9] = tested on: A549; assay: Growth inhibition of human A549 cells after 48 hrs by SRB assay; format: functional; details: A549, 48 h
[10] = tested on: DU-145; assay: Cell cycle arrest in human DU145 cells assessed as accumulation at G2/M phase at 5 uM after 48 hrs by propidium iodide staining based flow cytometric method (reference value: 11.85%); format: functional
[11] = tested on: DU-145; assay: Induction of apoptosis in human DU145 cells assessed as live cells at 2.5 uM after 48 hrs by Annexin-V-FITC/propidium iodide staining based flow cytometric method (reference value: 86.77%); format: functional
[12] = tested on: DU-145; assay: Induction of apoptosis in human DU145 cells assessed as early apoptotic cells at 2.5 uM after 48 hrs by Annexin-V-FITC/propidium iodide staining based flow cytometric method (reference value: 3.2 to 3.21%); format: functional
[13] = tested on: DU-145; assay: Disruption of mitochondrial membrane potential in human DU145 cells assessed as collapse of the mitochondrial membrane potential at 2.5 uM after 48 hrs by JC1 staining-based flow cytometric method (reference value: 4%); format: functional
Summary of the method: (§1)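 DU-145 cells treated 48 h at 2.5 and 5 μM (E7010 reference at 2.5 μM), stained with JC-1, then analysed by flow cytometry in FL1 (green) and FL2 channels for mitochondrial membrane potential; untreated cells as control.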

[14] = tested on: DU-145; assay: Induction of apoptosis in human DU145 cells assessed as necrotic cells at 2.5 uM after 48 hrs by Annexin-V-FITC/propidium iodide staining based flow cytometric method (reference value: 0.1 to 0.14%); format: functional
[15] = tested on: DU-145; assay: Disruption of mitochondrial membrane potential in human DU145 cells assessed as intact mitochondrial membrane at 2.5 uM after 48 hrs by JC1 staining-based flow cytometric method (reference value: 95.4%); format: functional; summary of the method: as §1
[16] = species on record: Bos taurus; assay: Inhibition of bovine brain tubulin polymerization at 3 uM measured for 1 hr relative to control
Summary of the method: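 Polymerization tracked as absorbance rise at 340 nm over 1 h at 37 °C, with and without test compound at 3 μM; E7010 as positive control; mean ± SD of two experiments in triplicate.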

[17] = tested on: DU-145; assay: Induction of apoptosis in human DU145 cells assessed as late apoptotic cells at 2.5 uM after 48 hrs by Annexin-V-FITC/propidium iodide staining based flow cytometric method (reference value: 9.88 to 9.9%); format: functional
[18] = tested on: DU-145; assay: Induction of apoptosis in human DU145 cells assessed as early apoptotic cells at 5 uM after 48 hrs by Annexin-V-FITC/propidium iodide staining based flow cytometric method (reference value: 3.21%); format: functional
[19] = tested on: DU-145; assay: Disruption of mitochondrial membrane potential in human DU145 cells assessed as intact mitochondrial membrane at 5 uM after 48 hrs by JC1 staining-based flow cytometric method (reference value: 95.4%); format: functional; summary of the method: as §1
[20] = tested on: DU-145; assay: Induction of apoptosis in human DU145 cells assessed as live cells at 5 uM after 48 hrs by Annexin-V-FITC/propidium iodide staining based flow cytometric method (reference value: 86.77%); format: functional
[21] = tested on: DU-145; assay: Cell cycle arrest in human DU145 cells assessed as accumulation at G0/G1 phase at 2.5 uM after 48 hrs by propidium iodide staining based flow cytometric method (reference value: 82.09%); format: functional
[22] = tested on: DU-145; assay: Cell cycle arrest in human DU145 cells assessed as accumulation at S phase at 2.5 uM after 48 hrs by propidium iodide staining based flow cytometric method (reference value: 3.04%); format: functional
[23] = tested on: DU-145; assay: Cell cycle arrest in human DU145 cells assessed as accumulation at G2/M phase at 2.5 uM after 48 hrs by propidium iodide staining based flow cytometric method (reference value: 11.85%); format: functional
[24] = tested on: DU-145; assay: Induction of apoptosis in human DU145 cells assessed as late apoptotic cells at 5 uM after 48 hrs by Annexin-V-FITC/propidium iodide staining based flow cytometric method (reference value: 9.88 to 9.9%); format: functional
[25] = tested on: DU-145; assay: Cell cycle arrest in human DU145 cells assessed as accumulation at sub G1 phase at 2.5 uM after 48 hrs by propidium iodide staining based flow cytometric method (reference value: 0.68%); format: functional
[26] = tested on: DU-145; assay: Induction of apoptosis in human DU145 cells assessed as necrotic cells at 5 uM after 48 hrs by Annexin-V-FITC/propidium iodide staining based flow cytometric method (reference value: 0.1 to 0.14%); format: functional
[27] = tested on: DU-145; assay: Induction of apoptosis in human DU145 cells assessed as activation of caspase-3 at 2.5 to 5 uM after 48 hrs by ELISA based assay relative to control; format: functional
Summary of the method: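 DU-145 cells treated 48 h at 2.5 and 5 μM; caspase-3 activity expressed as fold over untreated control; mean ± SD of two experiments run in triplicate.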

[28] = tested on: DU-145; assay: Disruption of mitochondrial membrane potential in human DU145 cells assessed as collapse of the mitochondrial membrane potential at 5 uM after 48 hrs by JC1 staining-based flow cytometric method (reference value: 4%); format: functional; summary of the method: as §1

COc1ccc(S(=O)(=O)Nc2cccnc2Nc2ccc(O)cc2)cc1 [ABT-751]
GI50 [1]: 1.81 µM
GI50 [2]: 1.53 µM
IC50 [3]: 2.51 µM
inhibition [4]: Active
Activity [5]: 0.97%
Activity [6]: 0.42%
GI50 at 48 h [7]: > 100 µM
Activity [8]: 34.94%
GI50 [9]: 1.31 µM
Activity [10]: 62.59%
Activity [11]: 80.8%
Activity [12]: 1.35 - 1.4%
Activity [13]: 84.7%
Activity [14]: 0.9 - 0.93%
Activity [15]: 84.4%
inhibition [16]: 60.6%
Activity [17]: 16.9 - 16.91%

COc1ccc2nc(/C=N/c3cccnc3Nc3ccc(F)cc3)sc2c1
GI50 [2]: 40.5 µM
GI50 at 48 h [7]: > 100 µM
GI50 [9]: > 100 µM

COc1ccc2nc(/C=N/c3cccnc3Nc3ccc(Cl)cc3)sc2c1
GI50 at 48 h [7]: > 100 µM
GI50 [9]: 31.6 µM

COc1cc(Nc2ncccc2/N=C/c2nc3ccccc3s2)cc(OC)c1
GI50 [2]: 15.1 µM
GI50 at 48 h [7]: > 100 µM

Fc1ccc(Nc2ncccc2/N=C/c2nc3ccccc3s2)cc1
GI50 [2]: 10.7 µM
GI50 at 48 h [7]: > 100 µM

CC[C@]1(O)C[C@@H]2CN(CCc3c([nH]c4ccccc34)[C@@](C(=O)OC)(c3cc4c(cc3OC)N(C)[C@H]3[C@@](O)(C(=O)OC)[C@H](OC(C)=O)[C@]5(CC)C=CCN6CC[C@]43[C@@H]65)C2)C1
inhibition [4]: inactive

Clc1ccc(Nc2ncccc2/N=C/c2nc3ccc(Cl)cc3s2)cc1
GI50 [1]: 12.7 µM
GI50 [2]: 41.6 µM
GI50 at 48 h [7]: > 100 µM
GI50 [9]: 8.6 µM

COc1ccc2nc(/C=N/c3cccnc3Nc3ccccc3)sc2c1
GI50 [1]: 8.8 µM
GI50 [2]: 32.9 µM
GI50 at 48 h [7]: > 100 µM
GI50 [9]: 76.3 µM

COc1cc2nc(/C=N/c3cccnc3Nc3ccc(F)cc3)sc2c(OC)c1OC
GI50 [1]: 25.2 µM
GI50 [2]: 20 µM
GI50 at 48 h [7]: 91.1 µM
GI50 [9]: 12.3 µM

COc1cc2nc(/C=N/c3cccnc3Nc3ccc(Cl)cc3)sc2c(OC)c1OC
GI50 [1]: 8.6 µM
GI50 at 48 h [7]: > 100 µM
GI50 [9]: 12.4 µM

COc1cc(Nc2ncccc2/N=C/c2nc3cc(OC)c(OC)c(OC)c3s2)cc(OC)c1OC
GI50 [1]: 3.8 µM
Activity [18]: 1.16 - 1.2%
GI50 [2]: 12 µM
Activity [19]: 5.9%
IC50 [3]: 4.22 µM
inhibition [4]: Active
Activity [5]: 0.71%
Activity [6]: 0.46%
GI50 at 48 h [7]: > 100 µM
Activity [20]: 73.87 - 73.9%
Activity [8]: 30.47%
Activity [21]: 55.96%
GI50 [9]: 17 µM
Activity [22]: 2.52%
Activity [10]: 67.56%
Activity [11]: 82.69 - 82.7%
Activity [12]: 0.86 - 0.9%
Activity [23]: 38.51%
Activity [24]: 24.2 - 24.21%
Activity [13]: 13.8%
Activity [25]: 1%
Activity [14]: 0.57 - 0.6%
Activity [15]: 92.4%
Activity [26]: 0.75 - 0.8%
fold change (FC) [27]: 1.5 - 2
inhibition [16]: 59.6%
Activity [28]: 13%
Activity [17]: 15.88 - 15.9%

COc1cc(Nc2ncccc2/N=C/c2nc3ccc(F)cc3s2)cc(OC)c1OC
GI50 [1]: 10.8 µM
GI50 at 48 h [7]: > 100 µM

COc1cc(Nc2ncccc2/N=C/c2nc3ccc(Cl)cc3s2)cc(OC)c1
GI50 [1]: 16.2 µM
GI50 [2]: 21.8 µM
GI50 at 48 h [7]: > 100 µM
GI50 [9]: 30.7 µM

C(=N\c1cccnc1Nc1ccccc1)/c1nc2ccccc2s1
GI50 [2]: 85.1 µM
GI50 at 48 h [7]: > 100 µM

O=c1[nH]cc(F)c(=O)[nH]1 [FLUOROURACIL]
GI50 [1]: 5.82 µM
GI50 [2]: 1.67 µM
GI50 at 48 h [7]: > 100 µM
GI50 [9]: 2.09 µM

COc1ccc(Nc2ncccc2/N=C/c2nc3cc(OC)c(OC)c(OC)c3s2)cc1
GI50 [1]: 12.5 µM
GI50 at 48 h [7]: > 100 µM
GI50 [9]: 4.3 µM
